# Sampled rows, rich in hits. Any-hit rate of the full collection: about 3.5%.
# Cneo AK release: Cryptococcus neoformans lysis via adenylate kinase release | C. neoformans lysis, adenylate kinase release luminescence, 4 h; normalised: neutral wells 0, clomiphene wells 100 | lysis activity, % at 15 µM | 0.2% of 360,000 active;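 active = mean lysis activity across replicates of at least 80%, whatever share of replicates individually reach that level; inactive = mean lysis activity below 80%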
#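 Signal: Adenylate kinase release luminescence | Assay system: Log-phase Cryptococcus neoformans yeast cells | Input: Cells at 5 × 10^6 per mL | Buffer or medium: Fresh YPD growth medium | Compound: Single dose | Schedule: Static 4 h at 37 °C with compound, 1 h detection | Controls: Clomiphene | Read-out: Luminescence rise reflecting yeast cell lysis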
# MITF act: MITF TRPM1 promoter activation in melanoma cells | activation, % at 12.5 µM | SK-MEL-5 TRPM1-promoter luciferase, 24 h; % of positive control, neutral wells = 0 | 0.75% of 300,000 active;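 active = mean activation of at least 80% with every replicate also reaching 80%; inconclusive = mean reaches 80% but some replicate falls short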;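 note: 0% = neutral control wells and 100% = parthenolide positive control wells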
# esBAF inh: inhibitors of esBAF chromatin remodeling in mouse ES cells; reporter increase, % at 12.5 µM; Bmi1-luciferase knock-in reporter, 24 h; 100% = twice the neutral-well signal; 2% of 350,000 active; in the data active = activation above about 40%; inconclusive = no clear call, values can overlap the other calls;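 note: 0% = median of the plate's neutral control wells and 100% = double that signal; a rise in the Bmi1 reporter signal indicates esBAF inhibition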
# Wnt bcat act: Wnt/beta-catenin pathway activation; Wnt/beta-catenin reporter cell assay, activator, plate reader; AID 743398; activation, % at 9.35 µM; 1.2% of 300,000 active; in the data active = activation above about 30%, passing the limit was not always enough; inconclusive = no clear call, values can overlap the other calls;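 note: 0% = neutral control wells and 100% = positive control wells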
# ERAP1 inh: blocks human ERAP1 aminopeptidase activity | 0.15% of 340,000 active | Q9NZ08 | inhibition, % at 10.7 µM | recombinant ERAP1, Leu-AMC fluorescence, 60 min;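 active = mean replicate inhibition of at least 30%, or all replicates individually reaching that 30% level; inactive = mean below 30% and not every replicate reaching it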;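 note: 0% = neutral control wells and 100% = L-leucinethiol positive control wells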
# Target sequence (Q9NZ08 whole entry, looked up): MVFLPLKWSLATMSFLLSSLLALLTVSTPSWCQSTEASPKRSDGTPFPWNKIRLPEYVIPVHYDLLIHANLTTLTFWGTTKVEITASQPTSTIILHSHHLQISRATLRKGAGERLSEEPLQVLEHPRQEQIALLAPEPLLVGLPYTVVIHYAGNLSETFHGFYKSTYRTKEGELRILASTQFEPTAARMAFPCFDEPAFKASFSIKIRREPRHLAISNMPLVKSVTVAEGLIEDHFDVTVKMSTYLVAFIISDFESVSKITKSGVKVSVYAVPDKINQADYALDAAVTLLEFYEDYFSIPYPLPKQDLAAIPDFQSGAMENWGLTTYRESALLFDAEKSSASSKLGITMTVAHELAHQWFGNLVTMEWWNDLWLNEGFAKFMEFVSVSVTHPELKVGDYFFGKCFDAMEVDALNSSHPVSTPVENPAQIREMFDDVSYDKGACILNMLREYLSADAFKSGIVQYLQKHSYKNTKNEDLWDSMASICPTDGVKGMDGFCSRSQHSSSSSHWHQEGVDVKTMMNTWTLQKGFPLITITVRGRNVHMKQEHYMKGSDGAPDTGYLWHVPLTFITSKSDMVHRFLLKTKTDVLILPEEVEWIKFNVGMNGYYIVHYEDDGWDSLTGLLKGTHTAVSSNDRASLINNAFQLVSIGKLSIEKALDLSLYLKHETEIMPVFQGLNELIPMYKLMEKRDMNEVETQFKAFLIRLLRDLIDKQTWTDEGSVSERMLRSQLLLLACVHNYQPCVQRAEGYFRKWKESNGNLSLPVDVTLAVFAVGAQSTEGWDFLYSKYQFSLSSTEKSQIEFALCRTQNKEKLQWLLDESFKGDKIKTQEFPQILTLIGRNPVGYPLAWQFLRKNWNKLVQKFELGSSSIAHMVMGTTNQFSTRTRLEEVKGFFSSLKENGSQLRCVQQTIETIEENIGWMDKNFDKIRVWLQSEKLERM
# HIV Env fusion: HIV envelope-mediated fusion inhibition. HeLa-JRFL Env/CEM21 cell fusion, luciferase. 1.1% of 360,000 active. inhibition, % at 12.3 µM;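 active = mean replicate inhibition score of at least 50 and every replicate individually at or above 50; inconclusive = only one of the two criteria met; inactive = mean below 50 and not all replicates reaching 50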;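 note: 0% = plate neutral controls and 100% = maraviroc near 300 nM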
# Active calls of the source: *; ? = inconclusive; · = no result shown; [ ] = dose if it differs, or a comment.
SMILES,Cneo AK release,MITF act,esBAF inh,Wnt bcat act,ERAP1 inh,HIV Env fusion
CNC[C@@H]1Oc2c(N)cccc2C(=O)N([C@@H](C)CO)C[C@@H]1C,·,·,-3,·,·,62*[16.7 µM]
Cc1cc(C(=O)Nc2sc3c(c2C#N)CCC(C)C3)cs1 (centres undefined),0,68,52*,30,·,-136
CC(C)(C)OC(=O)N1CCC(NC(=O)c2ncn(Cc3ccccc3)c2C(=O)NC2CCN(C(=O)OC(C)(C)C)CC2)CC1,4,432*,35,-6,0,12
C[C@@H]1CCCCO[C@@H](CN(C)C(=O)Nc2ccc(F)cc2)[C@H](C)CN([C@H](C)CO)C(=O)c2cc(NS(=O)(=O)c3cn(C)cn3)ccc2O1,59,·,3,·,6,-9[16.7 µM]
COc1cccc(C(=O)Nc2cccc(-c3ccc(N4CCOCC4)nn3)c2)c1OC,-13,?,20,28,-1,-24
COc1cc2c(cc1NC(=O)c1cccc(S(=O)(=O)N(C)C)c1)oc1ccccc12,0,21,·,41*,·,24
COC(=O)C(C)n1cnc2c(cnn2-c2ccc(Cl)cc2)c1=O (centres undefined),-6,48,53*,·,·,·
COc1cccc(NC(=O)/C=C/c2ccco2)c1,·,73,·,68*,-3,-94
O=C(Cc1ccccc1)Nc1ccccc1C(=O)Nc1ccccc1,·,3,·,-1,-3,0
Cc1cc(C)c(-c2csc(NC(=O)/C=C/c3cccs3)n2)c(C)c1,-4,-41,10,11,·,63*
Cc1nn(-c2ccccc2)c(C)c1/C=N/Nc1nc2ccccc2[nH]1,-6,25,-25,173*,7,-342
COCc1nc(-c2ccc(-c3ccc(OC)cc3)nc2OC)no1,-1,24,35,20,4,-37
CCNC(=O)c1sc2cc(C)ccc2c1Cl,-5,73,24*,10,-1,-57
Cc1ccc(S(=O)(=O)Nc2cccc(-c3ccc(N4CCCCCC4)nn3)c2)c(C)c1,0,53,70*,-1,0,-35
CCCOc1ccc(C(=O)Nc2ccc(NC(=O)c3cccs3)cc2)cc1,0,11,4,-1,0,9
O=C(COC(=O)c1ccco1)c1ccc(Cl)cc1,-4,19,12,1,2,-7
C[C@@H]1CN([C@@H](C)CO)C(=O)c2cccc(NC(=O)c3ccc(-c4nccs4)cc3)c2O[C@H]1CN(C)Cc1ccc(C(F)(F)F)cc1,·,·,-4,·,·,·
Cc1cccc(NC(=O)Oc2ccc(Cl)c3cccnc23)c1,-4,·,51*,29,3,-15
C[C@H](CO)N1C[C@H](C)[C@@H](CN(C)C(=O)Nc2cccc(C(F)(F)F)c2)OCc2ccccc2-c2ccccc2C1=O,46,·,-9,·,1,58*[16.7 µM]
CC(/C=C/c1ccc(N(C)C)cc1)=N/N=C1/NC(=O)CC(C(=O)Nc2ccc(Cl)cc2)S1 (centres undefined),-5,30,·,·,0,-20
CC(=O)c1sc(N/N=C/c2cccc([N+](=O)[O-])c2)nc1C,-2,105*,60*,15,0,-73
CCCn1cnc2cc(NCc3ccccn3)ccc21,-3,·,-46,14,1,-19
CCn1c(N)nc2ccccc21,0,-10,53*,-2,·,·
Cn1c(NCc2c(O)ccc3ccccc23)nc2ccccc21,·,·,·,·,·,71*
COc1cc(C)ccc1OCC(=O)NC1CCCCCC1,0,?,69*,-1,5,·
SMILES,Cneo AK release,MITF act,esBAF inh,Wnt bcat act,ERAP1 inh,HIV Env fusion
C[C@@H]1CN([C@@H](C)CO)C(=O)c2cc(-c3cncnc3)cnc2O[C@H]1CN(C)C(=O)Cc1ccccc1,80*,·,3,·,-3,4[16.7 µM]
C[C@H]1CCCCO[C@H](CN(C)Cc2ccc(Cl)c(Cl)c2)[C@@H](C)CN([C@@H](C)CO)C(=O)c2cc(NC(=O)CCC(F)(F)F)ccc2O1,1,·,-3,·,-1,79*[16.7 µM]
COc1ccc2c3c([nH]c2c1)[C@H](CO)N(C(=O)c1ccccn1)CC31CN(C(=O)C2CC2)C1,·,·,·,·,-2,·
CC(C)c1ccc(NC(=O)c2csnn2)cc1,-5,84*,-12,20,-4,·
Cc1ccc(C2=N/C(=C/N3CCOCC3)C(=O)O2)cc1,-2,92*,52*,·,·,-65
N/C(=N\OC(=O)c1cccs1)c1cccc([N+](=O)[O-])c1,0,45,75*,13,-3,-47
C[C@@H]1CN([C@@H](C)CO)C(=O)Cc2cc(NC(=O)Nc3ccc(F)cc3)ccc2O[C@H]1CN(C)C(=O)Nc1ccc(F)cc1,2,·,-3,·,0,8[16.7 µM]
COc1ccc(CN(C)C[C@H]2Oc3ccc(NC(=O)NC(C)C)cc3C(=O)N([C@@H](C)CO)C[C@@H]2C)cc1,0,·,1,·,1,-2[16.7 µM]
COc1cccc(C(=O)Nc2cccc(C(C)=O)c2)c1,-12,50,52*,1,-2,·
Cc1ccc(C(=O)OCC(=O)NCC2CCCO2)c(C)c1 (centres undefined),·,9,·,0,7,13
CCCS/C(N)=N/N=C/c1cc(C)ccc1O,·,123*,·,·,·,·
CC(=O)Nc1cccc(-c2csc(Nc3cc(C)ccn3)n2)c1,-6,36,48*,29,·,-135
COc1ccc(CC(=O)O/N=C(\N)c2ccc(OC)cc2)cc1,-1,·,·,23,-4,-41
Cc1cnc(C(=O)OCC(=O)NCc2ccccc2)cn1,3,·,-5,-2,·,-56
CCCOc1ccc(/C=N/Nc2cccc([N+](=O)[O-])c2)c(O)c1,2,84*,·,·,·,-6
COc1ccc(S(=O)(=O)/N=C2\C=C(Nc3ccc(O)cc3)C(=O)c3ccccc32)cc1,0,-99,-68,0,-3,75*
CO[C@H]1CN(C)C(=O)c2ccc(NC(=O)C3CCCC3)cc2OC[C@H](C)N(C(C)=O)C[C@H]1C,-6,·,0,·,1,·
CNC[C@@H]1Oc2cc(C#CCOC)ccc2S(=O)(=O)N([C@@H](C)CO)C[C@H]1C,2,·,0,·,-2,-11[16.7 µM]
O=C(NCc1ccccc1)c1noc2c1CCCC2,-5,10,23,·,·,-22
C[C@@H]1CCCCO[C@@H](CN(C)C(=O)NC2CCCCC2)[C@@H](C)CN([C@H](C)CO)C(=O)c2cc(NC(=O)C3CCCCC3)ccc2O1,3,·,-6,·,7,27[16.7 µM]
O=C(CSc1nnc2ccc(-c3ccc(F)cc3)nn12)N1CCCC1,·,-4,·,23,34*,15
O=C(N[C@H]1CC[C@H](CCn2cc(Cc3ccccc3)nn2)O[C@@H]1CO)c1ccccn1,-4,·,1,·,1,5[16.7 µM]
